# Columns and labels:
# HT-29 = experiment: Cytotoxicity against human HT-29 cells assessed as cell growth inhibition after 48 hrs by MTT assay; type: functional, cell-based; settings: HT-29, 48 h
# Method in brief: (§1)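 Cells from ATCC; HL-60 grown in IMDM, PC-3 in RPMI 1640, HT29 in DMEM, each with 10% FBS and penicillin/streptomycin, 37 °C, 5% CO2. Cells incubated without or with compound at the indicated concentrations and times. Mitochondrial MTT reduction read at 570 nm on a plate reader. IC50 given as mean ± SD of at least three independent experiments.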
# HL-60 = experiment: Cytotoxicity against human HL60 cells assessed as cell growth inhibition after 48 hrs by MTT assay; type: functional, cell-based; settings: HL-60, 48 h; method in brief: as §1
# PC-3 = experiment: Cytotoxicity against human PC3 cells assessed as cell growth inhibition after 48 hrs by MTT assay; type: functional, cell-based; settings: PC-3, 48 h; method in brief: as §1
# [1] = Drug uptake in human HL60 cell membrane at 15 uM for 15 hrs by DBCO-488-based fluorescence confocal microscopy; type: ADME, cell membranes; settings: hl-60, 15 h
# Method in brief: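 HL-60 cells treated with azido-bearing compound (15 μM, 15 h); DMSO-diluted control. Cells fixed in 99% alcohol, permeabilized with 0.1% Triton X-100 in PBS for 15 min, then washed. Copper-free labeling with DBCO-488 (2 μM) plus 0.5 mg/mL BSA in PBS for 6 h. RedDot2 nuclear and CellBrite Blue membrane counterstains; imaged by confocal fluorescence microscopy.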
Structure (SMILES),IC50 (HT-29),IC50 (HL-60),IC50 (PC-3),Drug uptake [1]
CCCCC(=O)N[C@H]1[C@H](O[C@H]2CC[C@]3(C)[C@H]4CC=C5[C@@H]6CC(C)(C)CC[C@]6(C(=O)O)CC[C@@]5(C)[C@]4(C)CC[C@H]3C2(C)C)O[C@H](CO)[C@@H](O)[C@@H]1O,21.7 µM,10.6 µM,24 µM,–
CCC(=O)N[C@H]1[C@H](O[C@H]2CC[C@]3(C)[C@H]4CC=C5[C@@H]6CC(C)(C)CC[C@]6(C(=O)O)CC[C@@]5(C)[C@]4(C)CC[C@H]3C2(C)C)O[C@H](CO)[C@@H](O)[C@@H]1O,16.4 µM,6.83 µM,11.9 µM,–
CCCCCCCC(=O)N[C@H]1[C@H](O[C@H]2CC[C@]3(C)[C@H]4CC=C5[C@@H]6CC(C)(C)CC[C@]6(C(=O)O)CC[C@@]5(C)[C@]4(C)CC[C@H]3C2(C)C)O[C@H](CO)[C@@H](O)[C@@H]1O,21.9 µM,1.68 µM,19.4 µM,–
CC[C@]1(O)C[C@H]2CN(CCc3c([nH]c4ccccc34)[C@@](C(=O)OC)(c3cc4c(cc3OC)N(C=O)[C@H]3[C@@](O)(C(=O)OC)[C@H](OC(C)=O)[C@]5(CC)C=CCN6CC[C@]43[C@@H]65)C2)C1 [VINCRISTINE],–,0.0018 µM,> 0.025 µM,–
CCCCCCCCCC(=O)N[C@H]1[C@H](O[C@H]2CC[C@]3(C)[C@H]4CC=C5[C@@H]6CC(C)(C)CC[C@]6(C(=O)O)CC[C@@]5(C)[C@]4(C)CC[C@H]3C2(C)C)O[C@H](CO)[C@@H](O)[C@@H]1O,> 30 µM,1.4 µM,> 30 µM,–
CCCCCCCCNC(=O)N[C@H]1[C@H](O[C@H]2CC[C@]3(C)[C@H]4CC=C5[C@@H]6CC(C)(C)CC[C@]6(C(=O)O)CC[C@@]5(C)[C@]4(C)CC[C@H]3C2(C)C)O[C@H](CO)[C@@H](O)[C@@H]1O,> 30 µM,2.14 µM,> 30 µM,–
CCCCCCC(=O)N[C@H]1[C@H](O[C@H]2CC[C@]3(C)[C@H]4CC=C5[C@@H]6CC(C)(C)CC[C@]6(C(=O)O)CC[C@@]5(C)[C@]4(C)CC[C@H]3C2(C)C)O[C@H](CO)[C@H](O)[C@@H]1O,> 30 µM,2.69 µM,> 30 µM,–
COC(=O)N[C@H]1[C@H](O[C@H]2CC[C@]3(C)[C@H]4CC=C5[C@@H]6CC(C)(C)CC[C@]6(C(=O)O)CC[C@@]5(C)[C@]4(C)CC[C@H]3C2(C)C)O[C@H](CO)[C@@H](O)[C@@H]1O,> 30 µM,11.4 µM,> 30 µM,–
CCCCCCCCCCCC(=O)N[C@H]1[C@H](O[C@H]2CC[C@]3(C)[C@H]4CC=C5[C@@H]6CC(C)(C)CC[C@]6(C(=O)O)CC[C@@]5(C)[C@]4(C)CC[C@H]3C2(C)C)O[C@H](CO)[C@@H](O)[C@@H]1O,> 30 µM,1.57 µM,21.4 µM,–
CCCCCCCCCOC(=O)N[C@H]1[C@H](O[C@H]2CC[C@]3(C)[C@H]4CC=C5[C@@H]6CC(C)(C)CC[C@]6(C(=O)O)CC[C@@]5(C)[C@]4(C)CC[C@H]3C2(C)C)O[C@H](CO)[C@@H](O)[C@@H]1O,22 µM,1.23 µM,16.1 µM,–
CCCC(=O)N[C@H]1[C@H](O[C@H]2CC[C@]3(C)[C@H]4CC=C5[C@@H]6CC(C)(C)CC[C@]6(C(=O)O)CC[C@@]5(C)[C@]4(C)CC[C@H]3C2(C)C)O[C@H](CO)[C@@H](O)[C@@H]1O,> 30 µM,2.48 µM,> 30 µM,–
CCCCCCCCC(=O)N[C@H]1[C@H](O[C@H]2CC[C@]3(C)[C@H]4CC=C5[C@@H]6CC(C)(C)CC[C@]6(C(=O)O)CC[C@@]5(C)[C@]4(C)CC[C@H]3C2(C)C)O[C@H](CO)[C@@H](O)[C@@H]1O,22.8 µM,1.46 µM,14.7 µM,–
CCCCCCCCOC(=O)N[C@H]1[C@H](O[C@H]2CC[C@]3(C)[C@H]4CC=C5[C@@H]6CC(C)(C)CC[C@]6(C(=O)O)CC[C@@]5(C)[C@]4(C)CC[C@H]3C2(C)C)O[C@H](CO)[C@@H](O)[C@@H]1O,20.3 µM,1.42 µM,15.4 µM,–
C#CCCC(=O)N[C@H]1[C@H](O[C@H]2CC[C@]3(C)[C@H]4CC=C5[C@@H]6CC(C)(C)CC[C@]6(C(=O)O)CC[C@@]5(C)[C@]4(C)CC[C@H]3C2(C)C)O[C@H](CO)[C@@H](O)[C@@H]1O,> 30 µM,10.6 µM,> 30 µM,Active
CCCCCC(=O)N[C@H]1[C@H](O[C@H]2CC[C@]3(C)[C@H]4CC=C5[C@@H]6CC(C)(C)CC[C@]6(C(=O)O)CC[C@@]5(C)[C@]4(C)CC[C@H]3C2(C)C)O[C@H](CO)[C@@H](O)[C@@H]1O,> 30 µM,5.82 µM,> 30 µM,–
O=c1[nH]cc(F)c(=O)[nH]1 [FLUOROURACIL],8.3 µM,> 30 µM,> 30 µM,–
CC1(C)CC[C@]2(C(=O)O)CC[C@]3(C)C(=CC[C@@H]4[C@@]5(C)CC[C@H](O[C@@H]6O[C@H](CO)[C@@H](O)[C@H](O)[C@H]6NC(=O)CN=[N+]=[N-])C(C)(C)[C@@H]5CC[C@]43C)[C@@H]2C1,23.1 µM,9.13 µM,22.4 µM,Active
CCCCCCCCCCCCCC(=O)N[C@H]1[C@H](O[C@H]2CC[C@]3(C)[C@H]4CC=C5[C@@H]6CC(C)(C)CC[C@]6(C(=O)O)CC[C@@]5(C)[C@]4(C)CC[C@H]3C2(C)C)O[C@H](CO)[C@@H](O)[C@@H]1O,> 30 µM,10.7 µM,> 30 µM,–
CCCCCCCCCCCCCCCCCC(=O)N[C@H]1[C@H](O[C@H]2CC[C@]3(C)[C@H]4CC=C5[C@@H]6CC(C)(C)CC[C@]6(C(=O)O)CC[C@@]5(C)[C@]4(C)CC[C@H]3C2(C)C)O[C@H](CO)[C@@H](O)[C@@H]1O,> 30 µM,> 30 µM,> 30 µM,–
CC1(C)CC[C@]2(C(=O)O)CC[C@]3(C)C(=CC[C@@H]4[C@@]5(C)CC[C@H](O)C(C)(C)[C@@H]5CC[C@]43C)[C@@H]2C1 [OLEANOLIC_ACID],> 30 µM,> 30 µM,> 30 µM,–
CCCCCCCOC(=O)N[C@H]1[C@H](O[C@H]2CC[C@]3(C)[C@H]4CC=C5[C@@H]6CC(C)(C)CC[C@]6(C(=O)O)CC[C@@]5(C)[C@]4(C)CC[C@H]3C2(C)C)O[C@H](CO)[C@@H](O)[C@@H]1O,21.7 µM,0.76 µM,15.4 µM,–
CCCCCCOC(=O)N[C@H]1[C@H](O[C@H]2CC[C@]3(C)[C@H]4CC=C5[C@@H]6CC(C)(C)CC[C@]6(C(=O)O)CC[C@@]5(C)[C@]4(C)CC[C@H]3C2(C)C)O[C@H](CO)[C@@H](O)[C@@H]1O,21.4 µM,1.44 µM,13.9 µM,–
CCCCCCCCCCCCCCCC(=O)N[C@H]1[C@H](O[C@H]2CC[C@]3(C)[C@H]4CC=C5[C@@H]6CC(C)(C)CC[C@]6(C(=O)O)CC[C@@]5(C)[C@]4(C)CC[C@H]3C2(C)C)O[C@H](CO)[C@@H](O)[C@@H]1O,> 30 µM,> 30 µM,> 30 µM,–
CCCCCOC(=O)N[C@H]1[C@H](O[C@H]2CC[C@]3(C)[C@H]4CC=C5[C@@H]6CC(C)(C)CC[C@]6(C(=O)O)CC[C@@]5(C)[C@]4(C)CC[C@H]3C2(C)C)O[C@H](CO)[C@@H](O)[C@@H]1O,> 30 µM,1.46 µM,> 30 µM,–
CC1(C)CC[C@]2(C(=O)O)CC[C@]3(C)C(=CC[C@@H]4[C@@]5(C)CC[C@H](O[C@@H]6O[C@H](CO)[C@@H](O)[C@H](O)[C@H]6N)C(C)(C)[C@@H]5CC[C@]43C)[C@@H]2C1,> 30 µM,2.65 µM,25 µM,–
CCOC(=O)N[C@H]1[C@H](O[C@H]2CC[C@]3(C)[C@H]4CC=C5[C@@H]6CC(C)(C)CC[C@]6(C(=O)O)CC[C@@]5(C)[C@]4(C)CC[C@H]3C2(C)C)O[C@H](CO)[C@@H](O)[C@@H]1O,> 30 µM,12.5 µM,> 30 µM,–
CCCOC(=O)N[C@H]1[C@H](O[C@H]2CC[C@]3(C)[C@H]4CC=C5[C@@H]6CC(C)(C)CC[C@]6(C(=O)O)CC[C@@]5(C)[C@]4(C)CC[C@H]3C2(C)C)O[C@H](CO)[C@@H](O)[C@@H]1O,> 30 µM,21.5 µM,> 30 µM,–
CC(=O)N[C@H]1[C@H](O[C@H]2CC[C@]3(C)[C@H]4CC=C5[C@@H]6CC(C)(C)CC[C@]6(C(=O)O)CC[C@@]5(C)[C@]4(C)CC[C@H]3C2(C)C)O[C@H](CO)[C@@H](O)[C@@H]1O,> 30 µM,10.3 µM,> 30 µM,–
CC(=O)N[C@H]1[C@H](O[C@H]2CC[C@]3(C)[C@H]4CC=C5[C@@H]6CC(C)(C)CC[C@]6(C(=O)O)CC[C@@]5(C)[C@]4(C)CC[C@H]3C2(C)C)O[C@H](CO)[C@H](O)[C@@H]1O,23.3 µM,11.6 µM,23.4 µM,–
CCCCOC(=O)N[C@H]1[C@H](O[C@H]2CC[C@]3(C)[C@H]4CC=C5[C@@H]6CC(C)(C)CC[C@]6(C(=O)O)CC[C@@]5(C)[C@]4(C)CC[C@H]3C2(C)C)O[C@H](CO)[C@@H](O)[C@@H]1O,18.1 µM,2.23 µM,15 µM,–

# Source: ChEMBL document CHEMBL4138179, “Design, synthesis and cytotoxic activity of N-Modified oleanolic saponins bearing A glucosamine” (Eur J Med Chem, 2018)
